In ChEMBL document CHEMBL1152843, “Synthesis of new series of 5,6-dihydro-4H-1,2-oxazines via hetero Diels-Alder reaction and evaluation of antimicrobial activity” (2009):
≈ marks a conversion by molar mass, not a printed value.

Assays:
Format in all cases: functional
Fusarium oxysporum [1] = assay: Antifungal activity against Fusarium oxysporum after 48 hrs by cup diffusion method
Escherichia coli [2] = assay: Antibacterial activity against Escherichia coli MTCC 443 at 20 ug after 24 hrs by cup diffusion method; details: MTCC 443, 24 h, read-out: IZ
Summary of the method: (§1)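 Agar cup diffusion. Plates of sterile medium in 9 cm dishes were seeded with 1 × 10⁵ cfu of bacteria, with the suspension adjusted to at least 1 × 10⁵ cfu/ml in nutrient broth. Compound in DMF was placed in 5 mm cups and pre-diffused for 1 h. Plates were incubated at 37 °C for 24 h and the inhibition zone measured in mm. DMF served as negative control.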

Klebsiella pneumoniae [3] = assay: Antibacterial activity against Klebsiella pneumoniae […] after 24 hrs by cup diffusion method
Klebsiella pneumoniae [4] = assay: Antibacterial activity against Klebsiella pneumoniae […] at 20 ug after 24 hrs by cup diffusion method; details: for zone of inhibition at 20 µg/disc: read-out: IZ; summary of the method: as §1
Aspergillus flavus [5] = assay: Antifungal activity against Aspergillus flavus after 48 hrs by cup diffusion method
Staphylococcus aureus [6] = assay: Antibacterial activity against Staphylococcus aureus MTCC 737 after 24 hrs by cup diffusion method
Fusarium verticillioides [7] = assay: Antifungal activity against Fusarium moniliforme after 48 hrs by cup diffusion method
Pseudomonas aeruginosa [8] = assay: Antibacterial activity against Pseudomonas aeruginosa MTCC 1688 at 20 ug after 24 hrs by cup diffusion method; details: MTCC 1688, 24 h, read-out: IZ; summary of the method: as §1
Escherichia coli [9] = assay: Antibacterial activity against Escherichia coli MTCC 443 after 24 hrs by cup diffusion method
Aspergillus flavus [10] = assay: Antifungal activity against Aspergillus flavus at 20 ug after 48 hrs by cup diffusion method; details: for zone of inhibition at 20 µg/disc: read-out: IZ
Summary of the method: (§2)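 Cup diffusion on 9 cm plates seeded with 1 × 10⁶ cfu of fungi, with spores adjusted to at least 1 × 10⁶ cfu/ml in potato dextrose broth. Compound in DMF was placed in 5 mm agar cups and left 1 h to diffuse. Plates were incubated at 28 °C for 48 h and the inhibition zone read in mm. DMF was the negative control.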

Aspergillus niger [11] = assay: Antifungal activity against Aspergillus niger at 20 ug after 48 hrs by cup diffusion method; details: read-out: IZ; summary of the method: as §2
Fusarium verticillioides [12] = assay: Antifungal activity against Fusarium moniliforme at 20 ug after 48 hrs by cup diffusion method; details: for zone of inhibition at 20 µg/disc: read-out: IZ; summary of the method: as §2
Fusarium oxysporum [13] = assay: Antifungal activity against Fusarium oxysporum at 20 ug after 48 hrs by cup diffusion method; details: for zone of inhibition at 20 µg/disc: read-out: IZ; summary of the method: as §2
Pseudomonas aeruginosa [14] = assay: Antibacterial activity against Pseudomonas aeruginosa MTCC 1688 after 24 hrs by cup diffusion method
Staphylococcus aureus [15] = assay: Antibacterial activity against Staphylococcus aureus MTCC 737 at 20 ug after 24 hrs by cup diffusion method; details: MTCC 737, 24 h, read-out: IZ; summary of the method: as §1
Aspergillus niger [16] = assay: Antifungal activity against Aspergillus niger after 48 hrs by cup diffusion method

Row | Molecule | MIC (Fusarium oxysporum [1]) [µg/mL] | zone of inhibition at 20 µg/disc (Escherichia coli [2]) [mm] | MIC (Klebsiella pneumoniae [3]) [µg/mL] | zone of inhibition at 20 µg/disc (Klebsiella pneumoniae [4]) [mm] | MIC (Aspergillus flavus [5]) [µg/mL] | MIC (Staphylococcus aureus [6]; MTCC 737, 24 h) [µg/mL] | MIC (Fusarium verticillioides [7]) [µg/mL] | zone of inhibition at 20 µg/disc (Pseudomonas aeruginosa [8]) [mm] | MIC (Escherichia coli [9]; MTCC 443, 24 h) [µg/mL] | zone of inhibition at 20 µg/disc (Aspergillus flavus [10]) [mm] | zone of inhibition at 20 µg/disc (Aspergillus niger [11]) [mm] | zone of inhibition at 20 µg/disc (Fusarium verticillioides [12]) [mm] | zone of inhibition at 20 µg/disc (Fusarium oxysporum [13]) [mm] | MIC (Pseudomonas aeruginosa [14]; MTCC 1688, 24 h) [µg/mL] | zone of inhibition at 20 µg/disc (Staphylococcus aureus [15]) [mm] | MIC (Aspergillus niger [16]) [µg/mL] | other results
1 | Cc1ccc(C2=NOC(CO)CC2)cc1C (stereo unspecified) | 25 (≈ 114 µM) | 13.7 | 20 (≈ 91.2 µM) | 17.7 | 35 (≈ 160 µM) | 15 (≈ 68.4 µM) | 35 (≈ 160 µM) | 12.8 | 25 (≈ 114 µM) | 8.66 | 10.7 | 14.7 | 19.8 | 25 (≈ 114 µM) | 14.8 | 30 (≈ 137 µM) | 
2 | COc1ccc(C2=NOC(Cc3ccc4c(c3)OCO4)CC2)cc1 (stereo unspecified) | 35 (≈ 108 µM) | 21.8 | 15 (≈ 46.1 µM) | 19.7 | 40 (≈ 123 µM) | 15 (≈ 46.1 µM) | 35 (≈ 108 µM) | 31.8 | 25 (≈ 76.8 µM) | 9.66 | 10.7 | 12.8 | 16.8 | 20 (≈ 61.5 µM) | 21.7 | 35 (≈ 108 µM) | 
3 | Cc1ccc(C2=NOC(C#N)CC2)cc1 (stereo unspecified) | 25 (≈ 125 µM) | 11.5 | 20 (≈ 99.9 µM) | 16.7 | 35 (≈ 175 µM) | 15 (≈ 74.9 µM) | 30 (≈ 150 µM) | 12.7 | 25 (≈ 125 µM) | 7.5 | 6.83 | 10.5 | 13.7 | 20 (≈ 99.9 µM) | 23.5 | 40 (≈ 200 µM) | 
4 | CCOC(=O)C1CCC(c2ccc3c(c2)CCC3)=NO1 (stereo unspecified) | 10 (≈ 36.6 µM) | 10.7 | 25 (≈ 91.5 µM) | 13.5 | 10 (≈ 36.6 µM) | 20 (≈ 73.2 µM) | 20 (≈ 73.2 µM) | 13.4 | 30 (≈ 110 µM) | 28.5 | 26.7 | 32.8 | 36.5 | 20 (≈ 73.2 µM) | 18.7 | 15 (≈ 54.9 µM) | 
5 | Cc1ccc(C2=NOC(CCl)CC2)cc1 (stereo unspecified) | 15 (≈ 67.1 µM) | 15.7 | 15 (≈ 67.1 µM) | 16.5 | 15 (≈ 67.1 µM) | 10 (≈ 44.7 µM) | 10 (≈ 44.7 µM) | 11.5 | 20 (≈ 89.4 µM) | 14.5 | 13.8 | 17.7 | 20.8 | 15 (≈ 67.1 µM) | 16.7 | 15 (≈ 67.1 µM) | 
6 | NYSTATIN | 20 |  |  |  | 15 |  | 15 |  |  |  |  |  |  |  |  | 10 | inhibition zone (IZ) (Aspergillus flavus [10]): 13.2 mm; inhibition zone (IZ) (Fusarium verticillioides [12]): 15.6 mm; inhibition zone (IZ) (Fusarium oxysporum [13]): 16.6 mm
7 | CCOC(=O)C1CCC(c2ccc(C)c(C)c2)=NO1 (stereo unspecified) | 15 (≈ 57.4 µM) | 13.5 | 15 (≈ 57.4 µM) | 16.7 | 15 (≈ 57.4 µM) | 10 (≈ 38.3 µM) | 25 (≈ 95.7 µM) | 12.8 | 20 (≈ 76.5 µM) | 12.7 | 11.5 | 16.7 | 19.8 | 20 (≈ 76.5 µM) | 17.8 | 20 (≈ 76.5 µM) | 
8 | Cc1ccc(C2=NOC(CCl)CC2)cc1C (stereo unspecified) | 10 (≈ 42.1 µM) | 14.8 | 15 (≈ 63.1 µM) | 15.8 | 15 (≈ 63.1 µM) | 10 (≈ 42.1 µM) | 20 (≈ 84.1 µM) | 17.6 | 20 (≈ 84.1 µM) | 9.5 | 8.5 | 11.5 | 20.7 | 15 (≈ 63.1 µM) | 20.7 | 15 (≈ 63.1 µM) | 
9 | Cc1ccc(C2=NOC(CO)CC2)cc1 (stereo unspecified) | 25 (≈ 122 µM) | 8.83 | 30 (≈ 146 µM) | 19.8 | 30 (≈ 146 µM) | 25 (≈ 122 µM) | 30 (≈ 146 µM) | 10.8 | 35 (≈ 171 µM) | 12.5 | 11.5 | 15.8 | 19.8 | 25 (≈ 122 µM) | 7.5 | 35 (≈ 171 µM) | 
10 | CC1(C)S[C@@H]2[C@H](NC(=O)Cc3ccccc3)C(=O)N2[C@H]1C(=O)O [PENICILLIN G] |  | 0 |  | 0 |  |  |  | 0 |  |  |  |  |  |  | 9.38 |  | 
11 | Cc1ccc(C2=NOC(Cc3ccc4c(c3)OCO4)CC2)cc1C (stereo unspecified) | 10 (≈ 30.9 µM) | 11.5 | 20 (≈ 61.8 µM) | 15.5 | 10 (≈ 30.9 µM) | 15 (≈ 46.4 µM) | 20 (≈ 61.8 µM) | 11 | 30 (≈ 92.8 µM) | 18.8 | 15.7 | 22.8 | 25.3 | 20 (≈ 61.8 µM) | 21.3 | 15 (≈ 46.4 µM) | 
12 | COc1ccc(C2=NOC(C#N)CC2)cc1 (stereo unspecified) | 30 (≈ 139 µM) | 10.2 | 15 (≈ 69.4 µM) | 6.66 | 35 (≈ 162 µM) | 10 (≈ 46.2 µM) | 35 (≈ 162 µM) | 12.2 | 25 (≈ 116 µM) | 8.5 | 9.5 | 13.4 | 18.5 | 15 (≈ 69.4 µM) | 9.5 | 40 (≈ 185 µM) | 
13 | GENTAMICIN |  |  | 15 |  |  |  |  |  |  |  |  |  |  |  |  |  | inhibition zone (IZ) (Klebsiella pneumoniae [4]): 17.5 mm; MIC (Staphylococcus aureus [6]): 15 µg/mL; MIC (Escherichia coli [9]): 20 µg/mL; MIC (Pseudomonas aeruginosa [14]): 15 µg/mL
